Data as given in ChEMBL document CHEMBL1821590, “Novel dihydropyrimidines and its pyrazole derivatives: synthesis and pharmacological screening” (Eur J Med Chem, 2011).
Values after ≈ are worked out from the molar mass of the structure shown.

System: not listed separately
Assay: Antioxidant activity assessed as nitric oxide radical scavenging activity after 150 mins
Type: functional
Conditions: not given
Procedure, shortened: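 10 mM sodium nitroprusside (4 mL), PBS pH 7.4 (1 mL) and sample or ascorbic acid in DMSO (1 mL, 12.5–100 µg/mL), incubated 150 min at 25 °C. Nitrite detected with sulphanilic acid (5 min) then naphthylethylenediamine (30 min, diffused light). Read at […]. Triplicate. % inhibition = [1 − (Vt/Vc)] × 100. IC50 derived from it.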

| Compound | IC50 |
| --- | --- |
| CSc1nc(-c2ccccc2F)c(C#N)c(=O)n1C | 78 µg/mL (≈ 283 µM) |

System: not listed separately
Assay: Antioxidant activity assessed as hydrogen peroxide scavenging activity after 10 mins
Type: functional
Conditions: not given
Procedure, shortened: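 H2O2 (20 mM) in PBS pH 7.4. 1 mL of sample or ascorbic acid in methanol (12.5–100 µg/mL) added to 2 mL H2O2 solution. A230 read after 10 min. % inhibition = [1 − (Vt/Vc)] × 100. Triplicate, averaged. IC50 derived from % inhibition across concentrations.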

| Compound | IC50 |
| --- | --- |
| CSc1nc(-c2ccccc2F)c(C#N)c(=O)n1C | 63 µg/mL (≈ 229 µM) |

System: not listed separately
Assay: Antioxidant activity assessed as inhibition of lipid peroxidation using egg lecithin liposomes incubated for 1 hr
Type: functional
Conditions: not given
Procedure, shortened: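 Egg lecithin (3 mg/mL, phosphate buffer pH 7.4) sonicated 10 min to form liposomes. Sample or ascorbic acid (12.5–100 µg/mL) added. Peroxidation induced with FeCl3 and L-ascorbic acid, 1 h at 37 °C. Stopped with HCl/TCA/TBA/BHA, boiled 15 min, centrifuged, supernatant read at 532 nm. Triplicate. % inhibition vs control. IC50 derived.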

| Compound | IC50 |
| --- | --- |
| CSc1nc(-c2ccccc2F)c(C#N)c(=O)n1C | 58 µg/mL (≈ 211 µM) |

System: not listed separately
Assay: Antioxidant activity assessed as potassium ferricyanide ion reducing power after 20 mins
Type: functional
Conditions: not given
Procedure, shortened: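 Oyaizu method. Samples or ascorbic acid in DMF (12.5–100 µg/mL) mixed with 0.2 M phosphate buffer pH 6.6 and 1% potassium ferricyanide, 20 min at 50 °C. 10% TCA added, centrifuged. Supernatant mixed with water and 0.1% FeCl3, read at 700 nm. % = [(Vt/Vc) − 1] × 100. IC50 derived.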

| Compound | IC50 |
| --- | --- |
| CSc1nc(-c2ccccc2F)c(C#N)c(=O)n1C | 61 µg/mL (≈ 222 µM) |

System: not listed separately
Assay: Antiinflammatory activity assessed as inhibition of albumin denaturation at 100 ug/ml by UV-visible spectrophotometry
Type: functional
Conditions: not given
Procedure, shortened: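 Compounds dissolved in minimal DMF, diluted in PBS pH 7.4 (final DMF <2.5%). 1 mL test solution (100 µg/mL) plus 1 mL 1% albumin in PBS, 15 min at 27 ± 1 °C, then heated 10 min at 60 ± 1 °C. After cooling, turbidity read at 660 nm. % inhibition = [(Vt/Vc) − 1] × 100 against a no-drug control. Triplicate, averaged. Diclofenac standard.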

| Compound | inhibition |
| --- | --- |
| CSc1nc(-c2ccccc2F)c(C#N)c(=O)n1C | 69.3% |

System: Metaphire posthuma
Assay: Anthelmintic activity against Pheretima posthuma assessed as time taken for complete parasite paralysis at 0.1% w/v
Type: functional
Conditions: not given
Procedure, shortened: (§1)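 Earthworms (Pheretima posthuma) exposed to test solutions at 0.1, 0.2 and 0.5% w/v; time in minutes to complete paralysis (worms motionless) recorded. Albendazole as standard. Mean of three determinations ± S.D.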

| Compound | Time |
| --- | --- |
| CSc1nc(-c2ccccc2F)c(C#N)c(=O)n1C | 72.34 min |

System: Metaphire posthuma
Assay: Anthelmintic activity against Pheretima posthuma assessed as time taken for complete parasite paralysis at 0.2% w/v
Type: functional
Conditions: not given
Procedure, shortened: as §1

| Compound | Time |
| --- | --- |
| CSc1nc(-c2ccccc2F)c(C#N)c(=O)n1C | 71.4 min |

System: Metaphire posthuma
Assay: Anthelmintic activity against Pheretima posthuma assessed as time taken for complete parasite paralysis at 0.5% w/v
Type: functional
Conditions: not given
Procedure, shortened: as §1

| Compound | Time |
| --- | --- |
| CSc1nc(-c2ccccc2F)c(C#N)c(=O)n1C | 55.17 min |

System: Metaphire posthuma
Assay: Anthelmintic activity against Pheretima posthuma assessed as time taken for parasite death at 0.1% w/v
Type: functional
Conditions: not given
Procedure, shortened: (§2)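 Earthworms (Pheretima posthuma, spelled Perituma posthuma in text) exposed to test compounds at 0.1, 0.2 and 0.5% w/v. Albendazole served as standard, with an untreated control. Paralysis was recorded as the time until worms became motionless, then time to death was recorded, in minutes. Each value is the mean of three determinations with S.D.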

| Compound | Time |
| --- | --- |
| CSc1nc(-c2ccccc2F)c(C#N)c(=O)n1C | 90.4 min |

System: Metaphire posthuma
Assay: Anthelmintic activity against Pheretima posthuma assessed as time taken for parasite death at 0.2% w/v
Type: functional
Conditions: not given
Procedure, shortened: as §2

| Compound | Time |
| --- | --- |
| CSc1nc(-c2ccccc2F)c(C#N)c(=O)n1C | 85.73 min |

System: Metaphire posthuma
Assay: Anthelmintic activity against Pheretima posthuma assessed as time taken for parasite death at 0.5% w/v
Type: functional
Conditions: not given
Procedure, shortened: as §2

| Compound | Time |
| --- | --- |
| CSc1nc(-c2ccccc2F)c(C#N)c(=O)n1C | 69.54 min |

System: Escherichia coli
Assay: Antimicrobial activity against Escherichia coli at 25 ug/ml by agar plate diffusion technique
Type: functional
Conditions: read-out: IZ
Procedure, shortened: (§3)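 Agar plate diffusion against E. coli, P. aeruginosa, S. aureus and B. subtilis, with compounds at 25, 50 and 100 µg/mL. Streptomycin as standard.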

| Compound | zone of inhibition at 25 µg/mL |
| --- | --- |
| CSc1nc(-c2ccccc2F)c(C#N)c(=O)n1C | 10.9 mm |

System: Escherichia coli
Assay: Antimicrobial activity against Escherichia coli at 50 ug/ml by agar plate diffusion technique
Type: functional
Conditions: read-out: IZ
Procedure, shortened: as §3

| Compound | zone of inhibition at 50 µg/mL |
| --- | --- |
| CSc1nc(-c2ccccc2F)c(C#N)c(=O)n1C | 13.8 mm |

System: Escherichia coli
Assay: Antimicrobial activity against Escherichia coli at 100 ug/ml by agar plate diffusion technique
Type: functional
Conditions: read-out: IZ
Procedure, shortened: as §3

| Compound | zone of inhibition at 100 µg/mL |
| --- | --- |
| CSc1nc(-c2ccccc2F)c(C#N)c(=O)n1C | 14.2 mm |

System: Pseudomonas aeruginosa
Assay: Antimicrobial activity against Pseudomonas aeruginosa at 25 ug/ml by agar plate diffusion technique
Type: functional
Conditions: read-out: IZ
Procedure, shortened: as §3

| Compound | zone of inhibition at 25 µg/mL |
| --- | --- |
| CSc1nc(-c2ccccc2F)c(C#N)c(=O)n1C | 9.17 mm |

System: Pseudomonas aeruginosa
Assay: Antimicrobial activity against Pseudomonas aeruginosa at 50 ug/ml by agar plate diffusion technique
Type: functional
Conditions: read-out: IZ
Procedure, shortened: as §3

| Compound | zone of inhibition at 50 µg/mL |
| --- | --- |
| CSc1nc(-c2ccccc2F)c(C#N)c(=O)n1C | 10.4 mm |

System: Pseudomonas aeruginosa
Assay: Antimicrobial activity against Pseudomonas aeruginosa at 100 ug/ml by agar plate diffusion technique
Type: functional
Conditions: read-out: IZ
Procedure, shortened: as §3

| Compound | zone of inhibition at 100 µg/mL |
| --- | --- |
| CSc1nc(-c2ccccc2F)c(C#N)c(=O)n1C | 11.8 mm |

System: Bacillus subtilis
Assay: Antimicrobial activity against Bacillus subtilis at 25 ug/ml by agar plate diffusion technique
Type: functional
Conditions: read-out: IZ
Procedure, shortened: as §3

| Compound | zone of inhibition at 25 µg/mL |
| --- | --- |
| CSc1nc(-c2ccccc2F)c(C#N)c(=O)n1C | 16.9 mm |

System: Bacillus subtilis
Assay: Antimicrobial activity against Bacillus subtilis at 50 ug/ml by agar plate diffusion technique
Type: functional
Conditions: read-out: IZ
Procedure, shortened: as §3

| Compound | zone of inhibition at 50 µg/mL |
| --- | --- |
| CSc1nc(-c2ccccc2F)c(C#N)c(=O)n1C | 20.2 mm |

System: Bacillus subtilis
Assay: Antimicrobial activity against Bacillus subtilis at 100 ug/ml by agar plate diffusion technique
Type: functional
Conditions: read-out: IZ
Procedure, shortened: as §3

| Compound | zone of inhibition at 100 µg/mL |
| --- | --- |
| CSc1nc(-c2ccccc2F)c(C#N)c(=O)n1C | 29.4 mm |

System: Staphylococcus aureus
Assay: Antimicrobial activity against Staphylococcus aureus at 25 ug/ml by agar plate diffusion technique
Type: functional
Conditions: read-out: IZ
Procedure, shortened: as §3

| Compound | zone of inhibition at 25 µg/mL |
| --- | --- |
| CSc1nc(-c2ccccc2F)c(C#N)c(=O)n1C | 12.2 mm |

System: Staphylococcus aureus
Assay: Antimicrobial activity against Staphylococcus aureus at 50 ug/ml by agar plate diffusion technique
Type: functional
Conditions: read-out: IZ
Procedure, shortened: as §3

| Compound | zone of inhibition at 50 µg/mL |
| --- | --- |
| CSc1nc(-c2ccccc2F)c(C#N)c(=O)n1C | 15.3 mm |

System: Staphylococcus aureus
Assay: Antimicrobial activity against Staphylococcus aureus at 100 ug/ml by agar plate diffusion technique
Type: functional
Conditions: read-out: IZ
Procedure, shortened: as §3

| Compound | zone of inhibition at 100 µg/mL |
| --- | --- |
| CSc1nc(-c2ccccc2F)c(C#N)c(=O)n1C | 20.9 mm |

System: Candida albicans
Assay: Antimicrobial activity against Candida albicans at 25 ug/ml by paper disc method
Type: functional
Conditions: read-out: IZ
Procedure, shortened: (§4)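 Paper disc method against A. niger and C. albicans, with compounds at 25, 50 and 100 µg/mL. Amphotericin-B as standard.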

| Compound | zone of inhibition at 25 µg/mL |
| --- | --- |
| CSc1nc(-c2ccccc2F)c(C#N)c(=O)n1C | 10.8 mm |

System: Candida albicans
Assay: Antimicrobial activity against Candida albicans at 50 ug/ml by paper disc method
Type: functional
Conditions: read-out: IZ
Procedure, shortened: as §4

| Compound | zone of inhibition at 50 µg/mL |
| --- | --- |
| CSc1nc(-c2ccccc2F)c(C#N)c(=O)n1C | 12.1 mm |

System: Candida albicans
Assay: Antimicrobial activity against Candida albicans at 100 ug/ml by paper disc method
Type: functional
Conditions: read-out: IZ
Procedure, shortened: as §4

| Compound | zone of inhibition at 100 µg/mL |
| --- | --- |
| CSc1nc(-c2ccccc2F)c(C#N)c(=O)n1C | 16 mm |

System: Aspergillus niger
Assay: Antimicrobial activity against Aspergillus niger at 25 ug/ml by paper disc method
Type: functional
Conditions: read-out: IZ
Procedure, shortened: as §4

| Compound | zone of inhibition at 25 µg/mL |
| --- | --- |
| CSc1nc(-c2ccccc2F)c(C#N)c(=O)n1C | 12.7 mm |

System: Aspergillus niger
Assay: Antimicrobial activity against Aspergillus niger at 50 ug/ml by paper disc method
Type: functional
Conditions: read-out: IZ
Procedure, shortened: as §4

| Compound | zone of inhibition at 50 µg/mL |
| --- | --- |
| CSc1nc(-c2ccccc2F)c(C#N)c(=O)n1C | 14.9 mm |

System: Aspergillus niger
Assay: Antimicrobial activity against Aspergillus niger at 100 ug/ml by paper disc method
Type: functional
Conditions: read-out: IZ
Procedure, shortened: as §4

| Compound | zone of inhibition at 100 µg/mL |
| --- | --- |
| CSc1nc(-c2ccccc2F)c(C#N)c(=O)n1C | 22.7 mm |
